Measured values as given in ChEMBL document CHEMBL4014350, “Alkoxyurea-Based Histone Deacetylase Inhibitors Increase Cisplatin Potency in Chemoresistant Cancer Cell Lines” (J Med Chem, 2017).
Calls of active or inactive are those of the source. The calls are words filed in the database; no cut-off is given here.

What was measured:
CAL-27 [1] = assay: Potentiation of 0.316 uM cisplatin-induced cytotoxicity against human CAL27 cells assessed as decrease in cell viability by measuring combination index at 500 uM preincubated for 48 hrs followed by cisplatin treatment measured after 72 hrs by MTT assay; type: functional; details: in the assay text read “at 500 nM” for “at 500 uM”
How it was run: (§1)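 Cal27 and cisplatin-resistant Cal27CisR cells were preincubated with the HDAC inhibitor for 48 h, then given cisplatin in combination. Viability was read by MTT after 72 h. The combination index was computed by the Chou–Talalay method: CI > 1 is antagonism, CI = 1 is additive, and CI < 0.9 is synergism. Points with fraction affected below 0.20 were flagged.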

CAL-27 [2] = assay: Potentiation of 5 uM cisplatin-induced cytotoxicity against human CAL27 cells assessed as decrease in cell viability by measuring combination index at 300 uM preincubated for 48 hrs followed by cisplatin treatment measured after 72 hrs by MTT assay; type: functional; details: in the assay text read “at 300 nM” for “at 300 uM”
How it was run: (§2)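 HDAC inhibitor was added 48 h before cisplatin, then cells were exposed to cisplatin for 72 h and viability was read by MTT assay. Combination index was computed by the Chou–Talalay method: CI > 1 is antagonism, CI = 1 additive, CI < 0.9 synergism. Points with fraction affected below 0.20 were flagged.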

CAL-27 [3] = assay: Potentiation of 1 uM cisplatin-induced cytotoxicity against human CAL27 cells assessed as decrease in cell viability by measuring combination index at 400 uM preincubated for 48 hrs followed by cisplatin treatment measured after 72 hrs by MTT assay; type: functional; how it was run: as §2
CAL-27 [4] = assay: Potentiation of 2 uM cisplatin-induced cytotoxicity against human CAL27 cells assessed as decrease in cell viability by measuring combination index at 300 uM preincubated for 48 hrs followed by cisplatin treatment measured after 72 hrs by MTT assay; type: functional; details: in the assay text read “at 300 nM” for “at 300 uM”; how it was run: as §2
[5] = target: T1, Histone deacetylase 1/6 (Homo sapiens) (UniProt Q13547+Q9UBN7); assay: Inhibition of HDAC1/HDAC6 in human Cal27CisR cells assessed as potentiation of 20 uM cisplatin-induced cytotoxicity by measuring combination index at 200 nM preincubated for 48 hrs followed by cisplatin treatment measured after 72 hrs by MTT assay
CAL-27 [6] = assay: Potentiation of 0.316 uM cisplatin-induced cytotoxicity against human CAL27 cells assessed as decrease in cell viability by measuring combination index at 200 uM preincubated for 48 hrs followed by cisplatin treatment measured after 72 hrs by MTT assay; type: functional; details: in the assay text read “at 200 nM” for “at 200 uM”; how it was run: as §1
CAL-27 [7] = assay: Potentiation of 0.316 uM cisplatin-induced cytotoxicity against human CAL27 cells assessed as decrease in cell viability by measuring combination index at 400 uM preincubated for 48 hrs followed by cisplatin treatment measured after 72 hrs by MTT assay; type: functional; details: in the assay text read “at 400 nM” for “at 400 uM”; how it was run: as §1
[8] = target: T1, Histone deacetylase 1/6 (Homo sapiens); assay: Inhibition of HDAC1/HDAC6 in human Cal27CisR cells assessed as potentiation of 5 uM cisplatin-induced cytotoxicity by measuring combination index at 300 nM preincubated for 48 hrs followed by cisplatin treatment measured after 72 hrs by MTT assay
[9] = target: T1, Histone deacetylase 1/6 (Homo sapiens); assay: Inhibition of HDAC1/HDAC6 in human Cal27CisR cells assessed as potentiation of cisplatin-induced apoptosis at 0.5 uM preincubated for 48 hrs followed by cisplatin treatment for 6 hrs measured after 24 hrs by propidium iodide dye-based flow cytometry (reference value: 20.3%); type: cell-based; design: scale not given: the % may be the effect or the level left
CAL-27 [10] = assay: Potentiation of 5 uM cisplatin-induced cytotoxicity against human CAL27 cells assessed as decrease in cell viability by measuring combination index at 100 uM preincubated for 48 hrs followed by cisplatin treatment measured after 72 hrs by MTT assay; type: functional; details: in the assay text read “at 100 nM” for “at 100 uM”; how it was run: as §2
[11] = target: T1, Histone deacetylase 1/6 (Homo sapiens); assay: Inhibition of HDAC1/HDAC6 in human Cal27CisR cells assessed as potentiation of 20 uM cisplatin-induced cytotoxicity by measuring combination index at 300 nM preincubated for 48 hrs followed by cisplatin treatment measured after 72 hrs by MTT assay
[12] = target: T1, Histone deacetylase 1/6 (Homo sapiens); assay: Inhibition of HDAC1/HDAC6 in human Cal27CisR cells assessed as potentiation of 10 uM cisplatin-induced cytotoxicity by measuring combination index at 200 uM preincubated for 48 hrs followed by cisplatin treatment measured after 72 hrs by MTT assay; type: cell-based
How it was run: (§3)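 Cal27CisR cells preincubated 48 h with the HDAC inhibitor, then exposed to cisplatin for 72 h. Viability read by MTT. Combination index calculated by the Chou–Talalay method: CI > 1 antagonism, CI = 1 additive, CI < 0.9 synergism. Points with fraction affected below 0.20 are flagged. Values are the mean of three experiments.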

CAL-27 [13] = assay: Potentiation of 0.316 uM cisplatin-induced cytotoxicity against human CAL27 cells assessed as decrease in cell viability by measuring combination index at 700 uM preincubated for 48 hrs followed by cisplatin treatment measured after 72 hrs by MTT assay; type: functional; details: in the assay text read “at 700 nM” for “at 700 uM”; how it was run: as §1
[14] = target: T1, Histone deacetylase 1/6 (Homo sapiens); assay: Inhibition of HDAC1/HDAC6 in human Cal27CisR cells assessed as potentiation of 3.16 uM cisplatin-induced cytotoxicity by measuring combination index at 300 uM preincubated for 48 hrs followed by cisplatin treatment measured after 72 hrs by MTT assay; type: cell-based; how it was run: as §3
[15] = target: T1, Histone deacetylase 1/6 (Homo sapiens); assay: Inhibition of HDAC1/HDAC6 in human Cal27CisR cells assessed as potentiation of 10 uM cisplatin-induced cytotoxicity by measuring combination index at 100 uM preincubated for 48 hrs followed by cisplatin treatment measured after 72 hrs by MTT assay; type: cell-based; how it was run: as §3
Cal27CisR = assay: Induction of apoptosis in human Cal27CisR cells at 1 uM for 48 hrs by propidium iodide dye-based flow cytometry; type: functional, cell-based
CAL-27 [16] = assay: Potentiation of 1 uM cisplatin-induced cytotoxicity against human CAL27 cells assessed as decrease in cell viability by measuring combination index at 200 uM preincubated for 48 hrs followed by cisplatin treatment measured after 72 hrs by MTT assay; type: functional; how it was run: as §1
CAL-27 [17] = assay: Potentiation of cisplatin-induced cytotoxicity against human CAL27 cells assessed as decrease in cell viability at 0.5 uM preincubated for 48 hrs followed by cisplatin treatment measured after 72 hrs by MTT assay relative to cisplatin alone; type: functional
How it was run: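 Cells were preincubated 48 h with HDAC inhibitor, then cisplatin was added over a concentration range for 72 h, with MTT read-out. Shift factor is cisplatin-alone IC50 divided by combination IC50. Data are mean ± SEM of pooled data from at least three independent experiments, each in triplicate. Significance was by t test (p < 0.05).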

CAL-27 [18] = assay: Induction of apoptosis in human CAL27 cells at 1 uM for 48 hrs by propidium iodide dye-based flow cytometry; type: functional, cell-based
CAL-27 [19] = assay: Potentiation of 0.316 uM cisplatin-induced cytotoxicity against human CAL27 cells assessed as decrease in cell viability by measuring combination index at 100 uM preincubated for 48 hrs followed by cisplatin treatment measured after 72 hrs by MTT assay; type: functional; details: in the assay text read “at 100 nM” for “at 100 uM”; how it was run: as §1

T1 sequence (Q13547 whole entry, looked up): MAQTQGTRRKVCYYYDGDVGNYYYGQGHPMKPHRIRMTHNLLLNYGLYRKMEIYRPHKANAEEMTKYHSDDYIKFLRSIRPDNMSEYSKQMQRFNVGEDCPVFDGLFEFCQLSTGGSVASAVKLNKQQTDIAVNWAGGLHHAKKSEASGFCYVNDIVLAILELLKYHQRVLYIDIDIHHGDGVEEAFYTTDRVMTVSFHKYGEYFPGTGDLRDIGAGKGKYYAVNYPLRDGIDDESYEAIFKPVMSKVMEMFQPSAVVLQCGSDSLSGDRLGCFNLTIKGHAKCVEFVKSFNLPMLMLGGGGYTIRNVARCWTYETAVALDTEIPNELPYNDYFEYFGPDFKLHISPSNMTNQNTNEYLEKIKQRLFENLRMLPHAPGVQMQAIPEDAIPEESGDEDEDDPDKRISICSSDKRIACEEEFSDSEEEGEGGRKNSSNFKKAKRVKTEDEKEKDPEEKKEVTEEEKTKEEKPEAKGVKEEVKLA
T1 sequence (Q9UBN7 whole entry, looked up): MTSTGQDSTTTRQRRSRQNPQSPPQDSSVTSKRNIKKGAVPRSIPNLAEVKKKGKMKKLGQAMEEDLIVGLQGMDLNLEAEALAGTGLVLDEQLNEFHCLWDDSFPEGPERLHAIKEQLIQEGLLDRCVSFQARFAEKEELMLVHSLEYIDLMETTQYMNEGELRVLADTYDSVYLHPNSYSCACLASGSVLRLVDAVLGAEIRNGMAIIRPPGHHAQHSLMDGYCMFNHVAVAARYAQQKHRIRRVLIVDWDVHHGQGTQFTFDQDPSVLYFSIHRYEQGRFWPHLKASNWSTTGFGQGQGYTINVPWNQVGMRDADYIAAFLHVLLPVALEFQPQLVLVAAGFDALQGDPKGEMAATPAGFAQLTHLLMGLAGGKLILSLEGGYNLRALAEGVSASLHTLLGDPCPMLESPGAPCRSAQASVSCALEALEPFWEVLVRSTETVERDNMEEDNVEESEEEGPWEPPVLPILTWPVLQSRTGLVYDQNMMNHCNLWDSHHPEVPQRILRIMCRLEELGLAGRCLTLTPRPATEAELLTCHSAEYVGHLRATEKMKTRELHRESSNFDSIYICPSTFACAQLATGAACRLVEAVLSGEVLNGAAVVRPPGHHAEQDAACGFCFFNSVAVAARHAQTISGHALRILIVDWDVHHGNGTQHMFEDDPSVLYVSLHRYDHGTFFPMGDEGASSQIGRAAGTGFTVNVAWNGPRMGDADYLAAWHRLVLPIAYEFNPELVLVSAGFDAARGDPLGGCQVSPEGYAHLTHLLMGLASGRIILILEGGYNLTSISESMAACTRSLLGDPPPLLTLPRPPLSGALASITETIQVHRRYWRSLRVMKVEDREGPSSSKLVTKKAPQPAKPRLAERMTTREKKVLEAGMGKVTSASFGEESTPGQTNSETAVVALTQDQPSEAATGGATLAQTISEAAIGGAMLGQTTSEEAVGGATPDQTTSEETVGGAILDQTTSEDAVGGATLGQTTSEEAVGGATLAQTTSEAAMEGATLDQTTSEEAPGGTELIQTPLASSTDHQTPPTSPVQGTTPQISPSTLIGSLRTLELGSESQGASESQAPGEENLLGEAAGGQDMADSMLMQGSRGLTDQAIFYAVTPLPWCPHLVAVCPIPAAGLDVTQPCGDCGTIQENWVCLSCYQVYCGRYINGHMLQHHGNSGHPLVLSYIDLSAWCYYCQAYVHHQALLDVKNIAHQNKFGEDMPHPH

| Activity [9] [%] | SMILES | CI (CAL-27 [1]) | CI (CAL-27 [2]) | CI (CAL-27 [3]) | CI (CAL-27 [4]) | CI [5] | CI (CAL-27 [6]) | CI (CAL-27 [7]) | CI [8] | CI (CAL-27 [10]) | CI [11] | CI [12] | CI (CAL-27 [13]) | CI [14] | CI [15] | Activity (Cal27CisR) | CI (CAL-27 [16]) | fold change (FC) (CAL-27 [17]) | Activity (CAL-27 [18]) | CI (CAL-27 [19]) |
| --- | --- | --- | --- | --- | --- | --- | --- | --- | --- | --- | --- | --- | --- | --- | --- | --- | --- | --- | --- | --- |
| – | COc1cc(NC(=O)NOCCCCCC(=O)NO)c2ncccc2c1 | 0.86 | – | – | – | – | – | – | – | – | – | – | – | – | – | – | – | – | – | – |
| 59.7 | COc1cc(NC(=O)NOCCCCCC(=O)NO)c2nccc(C)c2c1 | – | 0.25 | 0.39 | 0.31 | 0.33 | <0.2 | <0.2 | < 0.2 | 0.5 | 0.34 | 0.48 | 0.68 | < 0.2 | < 0.2 | inactive | 0.76 | 6.1 | inactive | <0.2 |
| 59.7 | COc1cc(NC(=O)NOCCCCCC(=O)NO)c2nc(OC)cc(C)c2c1 | 0.79 | 0.32 | 0.51 | 0.38 | 0.19 | <0.2 | 0.97 | 0.25 | 0.26 | 0.17 | 0.21 | 0.82 | 0.46 | 0.41 | inactive | 0.82 | 8.7 | inactive | <0.2 |
